Results: article PMC11374989 (Asian Journal of Pharmaceutical Sciences, 2024)
≈ marks a conversion by molar mass, not a printed value.

Assays:
IL-8 mRNA = experiment: RT-PCR of inflammatory factors, LPS-treated HaCaT cells; type: cell-based; details: 5 µmol/l for 12 h, then 1 µg/ml LPS 24 h, n = 3
TNF-α = experiment: Anti-inflammatory activity, ELISA, LPS-treated HaCaT cells; type: cell-based; details: 5 µmol/l for 12 h, then 1 µg/ml LPS 24 h, vs LPS, n = 3
Method in brief: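 HaCaT cells were grown in DMEM with 10% FBS and 1% penicillin at 37 °C and 5% CO2. They were seeded in 6-well plates and precultured to 80% confluence. Test compound was given for 12 h, then 1 µg/ml LPS for 24 h. Medium-only (36 h) and LPS-only groups served as controls. TNF-α in the supernatant was measured by ELISA; n = 3.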

Sau. = experiment: Minimum inhibition concentration; type: cell-based, Staphylococcus aureus; details: Sau. (GDMCC 1.1220), 1.5 × 10^6 CFU/ml, 48 h
Method in brief: (§1)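 The parent compound was dissolved in DMSO/saline (1:9) and NPs were diluted in water. Samples were serially diluted (1:1 to 1:256, v/v) in LB or RCM broth and incubated 48 h with bacteria. Growth was scored visually. P. acnes (GDMCC 1.243) was grown on RCM at 37 °C anaerobically; S. aureus (GDMCC 1.1220) and S. epidermidis (GDMCC 1.143) were grown on NA at 37 °C.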

NF-κB (p65) = experiment: Immunohistochemical observation of skin; type: in vivo, BALB/c-nu mice; details: after 7 d topical hydrogel, vs control group, n = 3
Method in brief: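 P. acnes-infected nude mice were treated topically with 1 mg/ml hydrogel. Skin was collected at the end of treatment and paraffin sections were immunostained with mouse anti-NF-κB p65 antibody (1:400). Staining was quantified as average optical density (AOD) per group by image analysis.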

P. acnes [1] = experiment: In vivo antibacterial efficiency; set-up: species or system BALB/c-nu mice; details: after 7 d of treatment, vs control, n = 3
Method in brief: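 Six-week-old male BALB/c-nu mice were acclimatized for 3 d. They received daily intradermal dorsal injections of P. acnes at 1.5 x 10^8 CFU/ml, 0.05 ml/10 g. Test compound in 1 mg/ml Carbopol 940 hydrogel was applied topically at 0.05 g/10 g; controls were untreated. At the end, 8 mm punch biopsies were homogenized in 2 ml PBS and diluted 10 times. A 0.1 ml aliquot was plated on RCM and grown anaerobically at 37 °C for 48 h. Colonies were counted and expressed as treated vs control (%).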

[2] = Oil-water distribution coefficient; type: physicochemical; details: n-octanol/water, logP Average, 25 °C, n = 3
Sep. = experiment: Minimum inhibition concentration; type: cell-based, Staphylococcus epidermidis; details: Sep. (GDMCC 1.143), 1.5 × 10^6 CFU/ml, 48 h
Method in brief: as §1

P. acnes [3] = experiment: Minimum inhibition concentration; type: cell-based, Propionibacterium acnes; details: P. acnes (GDMCC 1.243), anaerobic, 1.5 × 10^6 CFU/ml, 48 h
Method in brief: as §1

[4] = system: P. acnes-induced skin inflammation; experiment: P. acnes infection; type: in vivo, BALB/c-nu mice
Method in brief: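 Six-week-old male BALB/c-nu mice were acclimatized 3 d. They received P. acnes (1.5 × 10^8 CFU/ml) daily by intradermal injection into dorsal skin at 0.05 ml/10 g; the blank group was not injected. Test compound in 1 mg/ml Carbopol 940 hydrogel was applied topically to the inflamed area at 0.05 g/10 g; controls were left untreated. Swelling length and width were measured by caliper, with volume V = a×b²/2.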

[5] = Visualization of skin penetration by CLSM; type: in vitro ADME, BALB/c-nu nude mice; details: 6 h treatment
Method in brief: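 Dorsal skin was excised from six-week-old male BALB/c-nu nude mice and cleared of subcutaneous tissue. It was exposed to C6-loaded nanoparticles of the test compound, since the compound itself fluoresces weakly. Skin was processed as in the HPLC retention study, then imaged by confocal microscopy. Mean skin fluorescence intensity was calculated per group.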

Compound | IL-8 mRNA expression (IL-8 mRNA) | TNF-α expression level in supernatant (TNF-α) | MIC (Sau.) | NF-κB p65 expression in skin (AOD) (NF-κB (p65)) | Quantity of P. acnes in the skin (P. acnes [1]) | logP at 24 h [2] | MIC (Sep.) | MIC (P. acnes [3]) | Body weight and skin tolerance ([4]; 7-d treatment period, topical 1 mg/ml hydrogel) | Reduction in swelling volume ([4]; Day 7 of treatment, topical 1 mg/ml hydrogel (Carbopol 940), 0.05 g/10 g, n = 6) | Histomorphological observation (HE staining) of skin ([4]; after 7 d topical 1 mg/ml hydrogel) | Penetration of C6 into the skin (CLSM) [5]
CC(C)(C)c1ccc(S(=O)(=O)/C=C/C#N)cc1 [BAY11-7085] | restored to normal baseline levels | substantially suppressed TNF-α expression |  |  |  |  |  |  |  |  |  | 
C[C@H]1COC2=C1C(=O)C(=O)c1c2ccc2c1CCCC2(C)C [CTS, Cryptotanshinone] |  | although reduced, did not reach statistical significance | 125 µM (≈ 37 µg/mL) | slight reduction in NF-κB p65 expression | significantly reduced the quantity of P. acnes in the skin | 4.49 | 125 µM (≈ 37 µg/mL) | 250 µM (≈ 74.1 µg/mL) | no significant weight loss or skin dryness and erythema | 64.9% | reduction in skin thickness, accompanied by a decrease in keratinization | 
CCN(CC)c1ccc2cc(-c3nc4ccccc4s3)c(=O)oc2c1 [C6, coumarin-6] |  |  |  |  |  |  |  |  |  |  |  | solely observable in the skin's stratum corneum
